Values after ≈ are worked out from the molar mass of the structure shown.
Assays:
[1] = system: Mycobacterium tuberculosis; assay: Antimycobacterial activity against Mycobacterium tuberculosis H37Rv by agar dilution method; format: functional
Outline: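 Agar dilution MIC on Middlebrook 7H11 agar supplemented with OADC, following NCCLS-like procedure; determined in duplicate.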

Vero = assay: Cytotoxicity against african green monkey Vero cells after 72 hrs by MTT assay; format: cell-based; conditions: Chlorocebus sabaeus
Outline: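 Vero monkey kidney cells exposed to compounds by serial double dilution up to 62.5 µg/mL for 72 h. Viability read from cellular MTT conversion to formazan (Cell Titer 96 non-radioactive proliferation assay); IC50 reported.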

[2] = system: Mycobacterium tuberculosis; assay: Antimycobacterial activity against Mycobacterium tuberculosis ATCC 35801 infected in CD1 mouse assessed as bacterial load in lungs at 25 mg/kg, ip administered 10 days postinfection for 10 days measured after 35 days of infection (Rvb=7.99 +/- 0.16 log CFU); format: functional; conditions: route intraperitoneal
[3] = system: Mycobacterium tuberculosis; assay: Antimycobacterial activity against Mycobacterium tuberculosis ATCC 35801 infected in CD1 mouse assessed as bacterial load in spleen at 25 mg/kg, ip administered 10 days postinfection for 10 days measured after 35 days of infection (Rvb=9.02 +/- 0.21 log CFU); format: functional; conditions: route intraperitoneal
[4] = Selectivity index, ratio of IC50 for african green monkey Vero cells to MIC for Mycobacterium tuberculosis H37Rv; format: functional

Compound	MIC [1]	IC50 (Vero)	log10cfu [2]	log10cfu [3]	Selectivity Index [4]
Cc1ccc2ccc(C(=O)NCC3=C[C@@H]4Oc5ccccc5C(=O)C4=CN3c3ncc(Br)cc3Br)cc2c1	1.23 µM (≈ 0.777 µg/mL)	99 µM			
O=C(NCC1=C[C@@H]2Oc3ccccc3C(=O)C2=CN1c1ncc(Br)cc1Br)c1ccc(Cl)c(Cl)c1	9.82 µM (≈ 6.25 µg/mL)	50.7 µM			
NNC(=O)c1ccncc1 [ISONIAZID]	0.36 µM (≈ 0.0494 µg/mL)	> 456 µM	5.86	4.71	
Cc1ccc(C(=O)NCC2=C[C@@H]3Oc4ccccc4C(=O)C3=CN2c2ncc(Br)cc2Br)cc1	5.38 µM (≈ 3.13 µg/mL)				
Cc1cccnc1N1C=C2C(=O)c3ccccc3O[C@H]2C=C1CNC(=O)c1ccc(Cl)cc1	1.7 µM (≈ 0.778 µg/mL)	136 µM			
Cc1cccnc1N1C=C2C(=O)c3ccccc3O[C@H]2C=C1CNC(=O)COc1ccccc1	13.8 µM (≈ 6.25 µg/mL)				
COc1ccc(C(=O)NCC2=C[C@@H]3Oc4ccccc4C(=O)C3=CN2c2ncc(Br)cc2Br)cc1	10.5 µM (≈ 6.25 µg/mL)				
O=C(NCC1=C[C@@H]2Oc3ccccc3C(=O)C2=CN1c1ncc(Br)cc1Br)c1ccc(Cl)cc1	2.95 µM (≈ 1.77 µg/mL)	> 104 µM			
Cc1cccnc1N1C=C2C(=O)c3ccccc3O[C@H]2C=C1CNC(=O)c1ccc(F)cc1	7.09 µM (≈ 3.13 µg/mL)	> 142 µM			
CC1COc2c(N3CCN(C)CC3)c(F)cc3c(=O)c(C(=O)O)cn1c23 (centres undefined) [OFLOXACIN]	2.13 µM (≈ 0.77 µg/mL)	> 155 µM			
O=C(NCC1=C[C@@H]2Oc3ccccc3C(=O)C2=CN1c1ncc(Br)cc1Br)c1cccc(Cl)c1	5.2 µM (≈ 3.13 µg/mL)	104 µM			
Cc1cccnc1N1C=C2C(=O)c3ccccc3O[C@H]2C=C1CNC(=O)c1ccccc1	7.36 µM (≈ 3.12 µg/mL)	> 148 µM			
CC[C@@H](CO)NCCN[C@@H](CC)CO [ETHAMBUTOL]	7.63 µM (≈ 1.56 µg/mL)	> 306 µM			
CCc1ccc(C(=O)NCC2=C[C@@H]3Oc4ccccc4C(=O)C3=CN2c2ncc(Br)cc2Br)cc1	2.6 µM (≈ 1.55 µg/mL)	105 µM			
Cc1cccnc1N1C=C2C(=O)c3ccccc3O[C@H]2C=C1CNC(=O)c1ccc2ccccc2c1	0.84 µM (≈ 0.398 µg/mL)	142 µM			
Cc1cccnc1N1C=C2C(=O)c3ccccc3O[C@H]2C=C1CNC(=O)c1cccc(Cl)c1	1.7 µM (≈ 0.778 µg/mL)	> 136 µM			
Cc1ccc(C(=O)NCC2=C[C@@H]3Oc4ccccc4C(=O)C3=CN2c2ncccc2C)cc1	1.78 µM (≈ 0.779 µg/mL)	> 143 µM			
Cc1ccc2ccc(C(=O)NCC3=C[C@@H]4Oc5ccccc5C(=O)C4=CN3c3ncccc3C)cc2c1	0.41 µM (≈ 0.2 µg/mL)	> 128 µM			
CCc1ccc(C(=O)NCC2=C[C@@H]3Oc4ccccc4C(=O)C3=CN2c2ncccc2C)cc1	0.22 µM (≈ 0.0993 µg/mL)	> 138 µM	6.88	6.08	629
O=C(NCC1=C[C@@H]2Oc3ccccc3C(=O)C2=CN1c1ncc(Br)cc1Br)c1ccccc1	11 µM (≈ 6.25 µg/mL)				
O=C(NCC1=C[C@@H]2Oc3ccccc3C(=O)C2=CN1c1ncc(Br)cc1Br)c1ccc2ccccc2c1	2.52 µM (≈ 1.56 µg/mL)	101 µM			
CO[C@H]1/C=C/O[C@@]2(C)Oc3c(C)c(O)c4c(O)c(c(/C=N/N5CCN(C)CC5)c(O)c4c3C2=O)NC(=O)/C(C)=C\C=C\[C@H](C)[C@H](O)[C@@H](C)[C@@H](O)[C@@H](C)[C@H](OC(C)=O)[C@@H]1C [RIFAMPIN]	0.12 µM (≈ 0.0988 µg/mL)	> 75.9 µM			
COc1ccc(C(=O)NCC2=C[C@@H]3Oc4ccccc4C(=O)C3=CN2c2ncccc2C)cc1	1.72 µM (≈ 0.78 µg/mL)	> 138 µM			
O=C(COc1ccccc1)NCC1=C[C@@H]2Oc3ccccc3C(=O)C2=CN1c1ncc(Br)cc1Br	10.5 µM (≈ 6.25 µg/mL)				
O=C(NCC1=C[C@@H]2Oc3ccccc3C(=O)C2=CN1c1ncc(Br)cc1Br)c1ccc(F)cc1	10.7 µM (≈ 6.24 µg/mL)				

Source: ChEMBL document CHEMBL1154729, “Discovery of novel antitubercular 2,10-dihydro-4aH-chromeno[3,2-c]pyridin-3-yl derivatives” (Eur J Med Chem, 2010)
